In paper PMC4216208 (Journal of Medicinal Chemistry, 2014):

Columns and labels:
[1] = test system: C. elegans; assay: Bioaccumulation in C. elegans; type: in vitro ADME, Caenorhabditis elegans; details: late-stage L4 worms, 10 μM (2 nmol/mg worm), 6 h, LC-MS of homogenates
Method in brief: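 Synchronised C. elegans grown to late L4 on E. coli OP50 at 25 °C for 40 h, water-washed, and suspended in M9 at ~5−10 worms/μL. Dosed at 10 μM final (~2 nmol/mg worm) from DMSO stock, 6 or 12 h at rt. Washed in 0.1% SDS then water, frozen, lyophilised, weighed, extracted into cold MeOH/MeCN with internal standard. Quantified by LC-ESI-MS against blank-worm calibration; mean ± sd, n = 3.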

[2] = test system: C. elegans; assay: Metabolism of closantel in C. elegans; type: in vitro ADME, Caenorhabditis elegans
[3] = test system: O. volvulus L3 larvae; details: 100 μM; cited from earlier work
[4] = test system: HEK 293T/17 cells; assay: Mitochondrial-uncoupling assay; type: cell-based, human; details: 50 μM compound, TMRE staining
Method in brief: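 HEK 293T/17 cells were trypsinised and suspended at 1−2 × 10^6 cells/mL in DMEM with 10% FBS, then given test compound (50 μM) or DMSO for 30 min at 37 °C. TMRE (~450 nM final) was added for 30 min in the dark at 37 °C. Cells were washed twice in 0.2% BSA/PBS, resuspended, and read by plate fluorescence (em 575 nm). Unstained and DMSO controls were included; mean ± sd, n = 3.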

## Cc1cc(C(C#N)c2ccc(Cl)cc2)c(Cl)cc1NC(=O)c1cc(I)cc(I)c1O (centres unmarked) [Compound 1, closantel]
[1]
  accumulation in C. elegans (in words): accumulated in C. elegans
[2]
  sulfation, glycosylation and glucuronidation of the salicylate moiety in C. elegans homogenates: not observed
[2]; minor pathway, forms two monoiodoclosantel isomers
  primary metabolic pathway in C. elegans: reductive deiodination
[3]
  effect on molting of O. volvulus L3 to L4 larvae: inhibit the molting
[4]
  mitochondrial-uncoupling (protonophoric) activity: mitochondrial-uncoupling activity
